The record followed here is ChEMBL document CHEMBL4396879, “Conjugation of Short Peptides to Dibenzodiazepinone-Type Muscarinic Acetylcholine Receptor Ligands Determines M2R Selectivity” (J Med Chem, 2019).

What all share (type): cell-based
The target in test [1] is Muscarinic acetylcholine receptor M2 and M4 (Homo sapiens) (UniProt P08173+P08172). Kind of test: Selectivity ratio of Ki for human muscarinic M4 receptor expressed in CHO-K9 cells to Ki for human muscarinic M2 receptor expressed in CHO-K9 cells. An outline of the steps: (§1)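 Ratio of mean Ki values. Each Ki came from an individual [3H]NMS competition experiment at the given CHO-hMxR subtype, converting IC50 to Ki by Cheng-Prusoff before averaging.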

For test [2], the target named is Muscarinic acetylcholine receptor M2 and M5 (Homo sapiens) (UniProt P08172+P08912). In words: Selectivity ratio of Ki for human muscarinic M5 receptor expressed in CHO-K9 cells to Ki for human muscarinic M2 receptor expressed in CHO-K9 cells. An outline of the steps:
as §1

Test [3] has as its target Muscarinic acetylcholine receptors; M2 & M3 (Homo sapiens) (UniProt P20309+P08172). Kind of test: Selectivity ratio of Ki for human muscarinic M3 receptor expressed in CHO-K9 cells to Ki for human muscarinic M2 receptor expressed in CHO-K9 cells. An outline of the steps: as §1
Test [4] deals with Muscarinic acetylcholine receptor M3 (Homo sapiens, UniProt P20309). In words: Displacement of [3H]-NMS from human muscarinic M3 receptor expressed in CHO-K9 cells after 3 hrs by microbeta2 scintillation counting method. An outline of the steps:
(§2)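 [3H]NMS competition binding on intact CHO-hMxR cells in L15 medium with 1% BSA, 3 h at 22 ± 1 °C with gentle shaking. [3H]NMS was 0.2 nM (M1, M2, M3), 0.1 nM (M4) or 0.3 nM (M5). […] Cells were lysed in urea/acetic acid/Triton and counted by liquid scintillation. Ki from Cheng-Prusoff. Triplicates, ≥3 experiments.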
(In a radioligand displacement assay an active substance lowers the binding of a labelled ligand.)

In test [5] the target is T1, Muscarinic acetylcholine receptor M4 (Homo sapiens, UniProt P08173).
T1 sequence (P08173 whole entry): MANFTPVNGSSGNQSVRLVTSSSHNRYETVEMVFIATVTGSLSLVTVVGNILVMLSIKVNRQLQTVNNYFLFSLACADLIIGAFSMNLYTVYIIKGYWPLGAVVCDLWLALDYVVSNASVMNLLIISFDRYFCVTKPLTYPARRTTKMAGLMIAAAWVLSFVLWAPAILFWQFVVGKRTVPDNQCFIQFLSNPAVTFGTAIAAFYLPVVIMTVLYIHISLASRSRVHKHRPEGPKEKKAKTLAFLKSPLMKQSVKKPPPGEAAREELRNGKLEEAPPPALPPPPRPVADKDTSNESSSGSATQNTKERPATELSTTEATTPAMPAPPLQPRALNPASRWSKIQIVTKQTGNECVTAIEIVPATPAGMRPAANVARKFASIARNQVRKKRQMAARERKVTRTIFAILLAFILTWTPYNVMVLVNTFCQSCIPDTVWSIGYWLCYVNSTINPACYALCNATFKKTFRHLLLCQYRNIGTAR
In words: Displacement of [3H]-NMS from human muscarinic M4 receptor expressed in CHO-K9 cells after 3 hrs by microbeta2 scintillation counting method. The gist of the method:
as §2

For test [6], the target named is Muscarinic acetylcholine receptors; M1 & M2 (Homo sapiens) (UniProt P11229+P08172). Kind of test: Selectivity ratio of Ki for human muscarinic M1 receptor expressed in CHO-K9 cells to Ki for human muscarinic M2 receptor expressed in CHO-K9 cells. The gist of the method: as §1
The target in test [7] is T2, Muscarinic acetylcholine receptor M1 (Homo sapiens, UniProt P11229).
T2 sequence (P11229 whole entry): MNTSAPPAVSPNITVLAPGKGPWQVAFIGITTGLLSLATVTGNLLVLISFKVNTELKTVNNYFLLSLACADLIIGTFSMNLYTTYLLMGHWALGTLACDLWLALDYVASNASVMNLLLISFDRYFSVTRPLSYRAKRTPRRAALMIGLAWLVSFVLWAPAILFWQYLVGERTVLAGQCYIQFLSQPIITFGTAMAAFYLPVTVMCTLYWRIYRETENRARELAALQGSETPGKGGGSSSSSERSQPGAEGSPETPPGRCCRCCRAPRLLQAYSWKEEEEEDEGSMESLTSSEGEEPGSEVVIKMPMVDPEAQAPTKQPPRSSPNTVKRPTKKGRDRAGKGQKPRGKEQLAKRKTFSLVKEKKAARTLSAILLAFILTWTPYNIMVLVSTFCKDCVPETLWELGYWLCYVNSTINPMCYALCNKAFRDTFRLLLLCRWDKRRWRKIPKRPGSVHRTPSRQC
Kind of test: Displacement of [3H]-NMS from human muscarinic M1 receptor expressed in CHO-K9 cells after 3 hrs by microbeta2 scintillation counting method. An outline of the steps: as §2

Test [8] addresses T3, Muscarinic acetylcholine receptor M2 (Homo sapiens, UniProt P08172).
T3 sequence (P08172 whole entry): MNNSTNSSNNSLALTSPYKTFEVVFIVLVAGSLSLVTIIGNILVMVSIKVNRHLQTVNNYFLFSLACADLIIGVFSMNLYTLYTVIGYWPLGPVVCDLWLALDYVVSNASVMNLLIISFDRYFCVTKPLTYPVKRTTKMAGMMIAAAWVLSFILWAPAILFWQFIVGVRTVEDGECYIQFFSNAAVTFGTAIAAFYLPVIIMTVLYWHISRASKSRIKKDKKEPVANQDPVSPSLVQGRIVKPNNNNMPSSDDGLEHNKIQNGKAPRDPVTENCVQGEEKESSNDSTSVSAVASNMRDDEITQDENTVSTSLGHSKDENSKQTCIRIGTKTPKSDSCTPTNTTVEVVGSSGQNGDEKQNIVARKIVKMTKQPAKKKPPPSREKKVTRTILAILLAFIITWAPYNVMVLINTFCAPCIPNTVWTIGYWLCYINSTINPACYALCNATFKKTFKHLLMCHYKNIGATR
Kind of test: Displacement of [3H]-NMS from human muscarinic M2 receptor expressed in CHO-K9 cells after 3 hrs by microbeta2 scintillation counting method. The gist of the method: as §2

Test [9] addresses T4, Muscarinic acetylcholine receptor M5 (Homo sapiens, UniProt P08912).
T4 sequence (P08912 whole entry): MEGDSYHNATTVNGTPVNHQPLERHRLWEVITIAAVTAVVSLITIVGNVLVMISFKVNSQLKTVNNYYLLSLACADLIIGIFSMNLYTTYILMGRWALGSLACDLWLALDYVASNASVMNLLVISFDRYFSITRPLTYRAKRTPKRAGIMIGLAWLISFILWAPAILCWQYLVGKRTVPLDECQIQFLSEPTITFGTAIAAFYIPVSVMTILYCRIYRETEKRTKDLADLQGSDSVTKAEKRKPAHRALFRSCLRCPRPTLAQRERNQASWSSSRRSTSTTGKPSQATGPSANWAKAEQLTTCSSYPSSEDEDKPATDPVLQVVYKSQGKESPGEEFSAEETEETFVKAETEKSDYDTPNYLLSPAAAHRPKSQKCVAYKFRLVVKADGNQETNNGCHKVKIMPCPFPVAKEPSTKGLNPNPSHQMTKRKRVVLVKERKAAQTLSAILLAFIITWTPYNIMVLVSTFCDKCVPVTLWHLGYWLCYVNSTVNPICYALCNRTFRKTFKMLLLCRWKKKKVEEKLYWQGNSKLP
In words: Displacement of [3H]-NMS from human muscarinic M5 receptor expressed in CHO-K9 cells after 3 hrs by microbeta2 scintillation counting method. The gist of the method: as §2

By Ki is commonly meant the equilibrium dissociation constant of an inhibitor or competing ligand from its target. A higher Ki goes with lower affinity.

Sequence of Muscarinic acetylcholine receptors; M2 & M3 (Homo sapiens) (P20309 whole entry, looked up, one chain of several): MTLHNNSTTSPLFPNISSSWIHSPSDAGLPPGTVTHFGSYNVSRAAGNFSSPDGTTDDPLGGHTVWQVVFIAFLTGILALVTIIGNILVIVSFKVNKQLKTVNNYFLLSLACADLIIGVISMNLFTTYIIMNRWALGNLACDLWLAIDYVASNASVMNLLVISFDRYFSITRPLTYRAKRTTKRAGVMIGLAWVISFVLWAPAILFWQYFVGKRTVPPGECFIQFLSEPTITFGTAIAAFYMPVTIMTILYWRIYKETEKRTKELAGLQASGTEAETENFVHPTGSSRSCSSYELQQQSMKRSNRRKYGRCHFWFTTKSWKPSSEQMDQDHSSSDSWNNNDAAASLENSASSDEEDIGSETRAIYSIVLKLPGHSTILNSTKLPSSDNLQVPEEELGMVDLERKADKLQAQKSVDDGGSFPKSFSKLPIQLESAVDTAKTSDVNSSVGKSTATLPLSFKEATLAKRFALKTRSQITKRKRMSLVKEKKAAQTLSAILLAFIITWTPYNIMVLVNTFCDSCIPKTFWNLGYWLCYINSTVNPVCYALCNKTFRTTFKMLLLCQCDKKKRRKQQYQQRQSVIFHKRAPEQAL
Sequence of Muscarinic acetylcholine receptor M3 (P20309 whole entry): as the sequence (P20309 whole entry, looked up, one chain of several) above

With `CC(=O)N[C@@H](Cc1c[nH]c2ccccc12)C(=O)N[C@@H](C)C(=O)N[C@@H](Cc1ccc(O)cc1)C(=O)NCCCCC1CCN(CC(=O)N2c3ccccc3NC(=O)c3ccccc32)CC1`, the Ratio Ki in [1] was determined as 1.9; in test [2], 6.2; in test [3] it was 56; in [6] it was 4.7. Besides, the Ki in test [4] is 1150 nM; in [5] it was 37.2 nM; in [7], 93.3 nM; in [8], 20 nM; in test [9] it was 120 nM.

Regarding `CC(=O)N[C@@H](CCC(N)=O)C(=O)N[C@@H](C)C(=O)N[C@@H](CC(C)C)C(=O)NCCCCC1CCN(CC(=O)N2c3ccccc3NC(=O)c3ccccc32)CC1`, the Ratio Ki in test [1] is 1.7; in test [2], 4.4; in test [3], above 36; in [6], 2.2. The Ki in test [4] is above 10000 nM; in [5], 417 nM; in [7], 537 nM; in test [8], 240 nM; in [9] it was 1200 nM.

As to `CC(=O)N[C@@H](CCC(N)=O)C(=O)N[C@@H](CC(C)C)C(=O)NCCCCC1CCN(CC(=O)N2c3ccccc3NC(=O)c3ccccc32)CC1`, the Ratio Ki was 3.6 in test [1], 4.9 in [2], above 27 in test [3] and 3.4 in test [6]. The Ki was above 10000 nM in test [4]; 1070 nM in test [5]; 1050 nM in test [7]; 309 nM in [8]; 1510 nM in test [9].

For `CC(=O)N[C@@H](CCCCN)C(=O)N[C@@H](C)C(=O)N[C@@H](Cc1ccc(O)cc1)C(=O)NCCCCC1CCN(CC(=O)N2c3ccccc3NC(=O)c3ccccc32)CC1`, the Ratio Ki was 5.8 in [1], 53 in test [2], 160 in [3] and 14 in test [6]. Further, the Ki is 661 nM in test [4]; 23.4 nM in test [5]; 58.9 nM in [7]; 4.27 nM in test [8]; 224 nM in test [9].

Consider `CC(=O)N[C@@H](Cc1c[nH]c2ccccc12)C(=O)N[C@@H](Cc1ccc(O)cc1)C(=O)NCCN1CCN(CCCCC2CCN(CC(=O)N3c4ccccc4NC(=O)c4ccccc43)CC2)CC1`, for which the Ratio Ki in [1] was found to be 7; in [2], 220; in test [3], 79; in [6] it was 6.3. Also, the inhibition constant (Ki) is 13.5 nM in test [4]; 1.07 nM in test [5]; 0.871 nM in [7]; 0.148 nM in [8]; 38.9 nM in test [9].

Regarding `CC(=O)N[C@@H](CCC(N)=O)C(=O)N[C@@H](CC(C)C)C(=O)NCCN1CCN(CCCCC2CCN(CC(=O)N3c4ccccc4NC(=O)c4ccccc43)CC2)CC1`, the Ratio Ki was determined as 5.4 in [1], 1300 in [2], 270 in [3] and 9.6 in [6]. Besides, the Ki in [4] was 61.7 nM; in [5], 1.2 nM; in test [7], 2.4 nM; in test [8], 0.24 nM; in [9], 295 nM.

Turning to `CC(=O)N[C@@H](CCCCN)C(=O)N[C@@H](CCCNC(=N)N)C(=O)NCCN1CCN(CCCCC2CCN(CC(=O)N3c4ccccc4NC(=O)c4ccccc43)CC2)CC1`, the Ratio Ki was 37 in [1], 1900 in test [2], 800 in test [3] and 20 in [6]. Further, the inhibitory constant (Ki) is 49 nM in test [4]; 2.04 nM in test [5]; 1.23 nM in test [7]; 0.0631 nM in test [8]; 112 nM in [9].

Regarding `CC(=O)N[C@@H](CCCCN)C(=O)N[C@@H](Cc1ccc(O)cc1)C(=O)NCCCCC1CCN(CC(=O)N2c3ccccc3NC(=O)c3ccccc32)CC1`, the Ratio Ki in test [1] stood at 5.9; in [2], 43; in [3] it was 720; in test [6], 17. Further, the inhibitory constant (Ki) is 1620 nM in test [4]; 10.7 nM in [5]; 30.2 nM in test [7]; 1.82 nM in [8]; 74.1 nM in [9].

As for `CC(=O)N[C@@H](CCCCN)C(=O)N[C@@H](C)C(=O)N[C@@H](Cc1ccc(O)cc1)C(=O)NCCN1CCN(CCCCC2CCN(CC(=O)N3c4ccccc4NC(=O)c4ccccc43)CC2)CC1`, the Ratio Ki in test [1] came to 8.1; in test [2], 560; in test [3], 240; in test [6] it was 8.3. Moreover, the Ki in test [4] was 44.7 nM; in test [5] it was 1.26 nM; in test [7], 1.26 nM; in test [8], 0.174 nM; in [9], 95.5 nM.

As for `CC(=O)N[C@@H](CCCNC(=N)N)C(=O)NCCCCC1CCN(CC(=O)N2c3ccccc3NC(=O)c3ccccc32)CC1`, the Ratio Ki is 13 in test [1], 86 in test [2], 140 in [3] and 8.4 in test [6]. In addition, the inhibition constant Ki in test [4] is 1480 nM; in test [5] it was 148 nM; in test [7], 97.7 nM; in test [8] it was 11.2 nM; in [9] it was 977 nM.

`CCC(=O)NCc1cc(C(=O)NCCN2CCC(N3CCC(n4c(=O)[nH]c5ccccc54)CC3)CC2)cc(C(=O)NCCN2CCN(CCCCC3CCN(CC(=O)N4c5ccccc5NC(=O)c5ccccc54)CC3)CC2)c1`: the Ratio Ki was determined as 7.4 in test [1], 300 in test [2], 78 in test [3] and 7.6 in test [6].
